Data set [1] is described as follows: Drug localization in endolysosomal compartment of human HT-29 cells assessed as decrease in co-localization efficiency at 5 uM incubated for 2 hrs and measured over 24 hrs using natEu labelled compound by lysotracker green staining based confocal microscopic analysis relative to control. The class given is ADME, subcellular. To be noted: ht-29, 5 µM. In a few lines:
(§1)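 HT-29 cells (1.25 × 10^5/well) loaded with natEu conjugate (5 μM), washed, then chased in fresh medium up to 24 h. Lysotracker Green (100 nM) applied 2 h before each read; cells fixed and imaged confocally at 405/488 nm. Per-cell mean fluorescence and Lysotracker co-localization quantified.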

Data set [2] in a line: Drug localization in endolysosomal compartment of human HT-29 cells assessed as co-localization efficiency at 5 uM incubated for 2 hrs and measured over 24 hrs using natEu labelled compound by lysotracker green staining based confocal microscopic analysis relative to control. The class given is ADME, subcellular. The note with it: ht-29, 5 µM. A digest of the protocol: as §1

Data set [3] can be described thus: Drug uptake in pancreas of SCID mouse xenografted with human HT-29 cells using 177Lu labelled compound at 0.37 MBq/mouse, iv co-treated with D-lysine at 40 mg/kg measured at 24 hrs by gamma counter analysis. The class given is ADME, organism-based. The note with it: in vivo. A digest of the protocol: (§2)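 Female SCID mice bore s.c. HT-29 xenografts (5 × 10^6 cells in Matrigel, about 80 mm3). D-lysine 40 mg/kg was co-injected i.v. with 10 μCi (0.37 MBq) of purified 177Lu-conjugate. Tissues were harvested at 24 h, weighed and gamma-counted, reported as %ID/g; mean ± SD, n = 5.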
Background: Xenograft models place foreign cells or tissue in a host animal.

Data set [4] can be described thus: Drug distribution in human HT-29 cells assessed as adduct signals at 24 hrs relative to baseline. The class given is ADME, cell-based. To be noted: ht-29, 24 h. In a few lines: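 HT-29 cells preloaded 4 h with 177Lu conjugate (0.74 MBq), washed and chased in fresh medium. Lysates taken at 0 and 24 h and run on SDS-PAGE autoradiography; adduct band radioactivity at 24 h expressed relative to the 0 h intensity.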

Data set [5] is described as follows: Drug retention in liver lysates of mouse xenografted with human HT-29 cells assessed as macromolecule associated radioactivity at 29.6 MBq co-treated with D-lysine measured after 72 hrs using 177Lu labelled compound by gamma counter analysis relative to control. The class given is ADME, tissue-based. The note with it: in vivo.
The nature of data set [6]: Drug uptake in heart of SCID mouse xenografted with human HT-29 cells pretreated for 1 hr with colchicine at 1 mg/kg, ip followed by 177Lu labelled compound at 0.37 MBq/mouse, iv measured at 24 hrs by gamma counter analysis. The class given is ADME, organism-based. To be noted: in vivo. A digest of the protocol:
(§3)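 HT-29 flank xenografts in female SCID mice (5 × 10^6 cells in Matrigel, about 80 mm3). Colchicine 1 mg/kg was given i.p. before a tail-vein injection of 10 μCi (0.37 MBq) of purified 177Lu-conjugate. Tissues were taken at 24 h, weighed and gamma-counted as %ID/g; mean ± SD, n = 5.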

The target in data set [7] is T1, Procathepsin L (Homo sapiens, UniProt P07711). Nature of the data set: Binding affinity to human liver cathepsin L assessed as protein-conjugate adduct formation at 0.74 MBq incubated for 30 mins in presence of E-64 using 177Lu labelled compound by SDS-PAGE analysis. The note with it: 0.74 M. In a few lines:
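Purified human liver CatB or CatL (3 nM) in 50 mM sodium acetate/1 mM EDTA pH 5.0 incubated 30 min with 177Lu conjugate (500,000 cpm) in Tris/MgCl2/DTT buffer pH 5.5, alone or with E-64 (10 μM) or N1 (20 μM). Mixtures heated 85 °C 2 min, run on 16% tris-glycine gel at 110 V for 90 min, and read by phosphor autoradiography.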
Target sequence in this assay (P07711 114-333 limits assumed): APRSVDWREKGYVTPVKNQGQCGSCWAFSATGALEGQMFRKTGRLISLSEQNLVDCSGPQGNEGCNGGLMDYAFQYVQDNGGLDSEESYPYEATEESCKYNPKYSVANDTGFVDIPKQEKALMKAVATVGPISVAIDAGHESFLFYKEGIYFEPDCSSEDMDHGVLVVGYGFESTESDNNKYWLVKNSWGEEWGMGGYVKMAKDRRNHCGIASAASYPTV

A short description of data set [8]: Drug uptake in spleen of SCID mouse xenografted with human HT-29 cells pretreated for 1 hr with colchicine at 1 mg/kg, ip followed by 177Lu labelled compound at 0.37 MBq/mouse, iv measured at 24 hrs by gamma counter analysis. The note with it: in vivo. The class given is ADME, organism-based. In a few lines:
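HT-29 xenograft SCID mice pretreated with colchicine 1 mg/kg i.p., then given 177Lu conjugate i.v. at 10 μCi (0.37 MBq)/mouse. Tissues excised at 24 h, weighed and gamma counted for %ID/g (n = 5, mean ± SD).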

In data set [9] the target is T1, Procathepsin L. The data set is described as follows: Inhibition of human liver cathepsin L assessed as inhibition constant using Z-Phe-Arg-AMC as substrate measured every 5 mins for 1 hr by fluorescence assay. A digest of the protocol: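 Human liver cathepsin L in acetate buffer pH 5.5 (340 mM sodium acetate, 60 mM acetic acid, 1 mM EDTA, 3 mM DTT). Biological triplicate.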
Target sequence in this assay (P07711 whole entry): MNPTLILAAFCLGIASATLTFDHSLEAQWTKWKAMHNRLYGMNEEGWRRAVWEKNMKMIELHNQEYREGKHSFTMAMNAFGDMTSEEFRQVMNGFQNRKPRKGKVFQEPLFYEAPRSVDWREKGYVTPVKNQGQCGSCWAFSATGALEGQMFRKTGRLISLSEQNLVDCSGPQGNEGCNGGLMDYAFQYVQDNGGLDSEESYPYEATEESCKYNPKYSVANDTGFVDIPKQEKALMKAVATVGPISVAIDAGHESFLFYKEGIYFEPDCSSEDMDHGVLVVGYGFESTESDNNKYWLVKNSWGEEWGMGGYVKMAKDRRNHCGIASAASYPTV

Data set [10] in a line: Drug uptake in large intestine of SCID mouse xenografted with human HT-29 cells pretreated for 1 hr with colchicine at 1 mg/kg, ip followed by 177Lu labelled compound at 0.37 MBq/mouse, iv measured at 24 hrs by gamma counter analysis. The class given is ADME, organism-based. To be noted: in vivo. A digest of the protocol: as §3
Data set [11] is described as follows: Drug retention in kidney lysates of mouse xenografted with human HT-29 cells assessed as macromolecule associated radioactivity at 29.6 MBq co-treated with D-lysine measured after 72 hrs using 177Lu labelled compound by gamma conter analysis relative to control. The class given is ADME, tissue-based. The note with it: in vivo.
The target in data set [12] is T2, Cathepsin B (Homo sapiens, UniProt P07858). The data set is described as follows: Binding affinity to cathepsin B in human HT-29 cells assessed as intracellular adduct formation at 0.74 MBq incubated for 4 hrs in presence of DOTA-beta-ala-[N-alpha-Me8, Dmt11, Tle12] NT6-13 using 177Lu labelled compound by SDS-PAGE analysis. The class given is cell-based. On the set-up: dose or concentration left out as unconfirmed. In a few lines:
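HT-29 cells (1 × 10^6/well) incubated 4 h at 37 °C with 177Lu conjugate (20 μCi, 0.74 MBq) in 1 mL medium, with or without E-64 (10 μM) or NTSR1 peptide N1 (20 μM). Cells washed and refed; at set times cells pooled, RIPA-lysed with protease inhibitor. Lysates heated 85 °C 2 min, run on 16% tris-glycine SDS-PAGE, and phosphor autoradiography taken after 72 h exposure.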

Data set [13] in a line: Drug uptake in liver of SCID mouse xenografted with human HT-29 cells using 177Lu labelled compound at 0.37 MBq/mouse, iv co-treated with D-lysine at 40 mg/kg measured at 24 hrs by gamma counter analysis. The class given is ADME, organism-based. To be noted: in vivo. A digest of the protocol:
as §2

Data set [14] is described as follows: Ratio of drug uptake in SCID mouse xenograted with human HT-29 cells assessed as tumour retention to drug uptake in large intestine of SCID mouse xenografted with human HT-29 cells cotreated with D-lysine at 40 mg/kg measured after 24 hrs using 177Lu labelled compound. The class given is ADME, organism-based, Tumor/Large intestine. The note with it: in vivo. In a few lines: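 Female SCID mice (5 weeks old) carried subcutaneous flank HT-29 xenografts (5 × 10^6 cells in Matrigel), used at about 80 mm3. They received 10 μCi (0.37 MBq) of purified 177Lu-labelled conjugate i.v. by tail vein, with D-lysine 40 mg/kg co-injected. At 24 h p.i., tissues were excised, weighed and gamma-counted, and %ID/g and tumour-to-tissue ratios were calculated (n = 5).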

Data set [15] is described as follows: Drug uptake in heart of SCID mouse xenografted with human HT-29 cells using 177Lu labelled compound at 0.37 MBq/mouse, iv co-treated with D-lysine at 40 mg/kg measured at 24 hrs by gamma counter analysis. The class given is ADME, organism-based. To be noted: in vivo. In a few lines:
as §2

The target of data set [16] is T2, Cathepsin B. Nature of the data set: Inhibition of human liver cathepsin B assessed as inhibition constant using Z-Arg-Arg-AMC as substrate measured every 5 mins for 1 hr by fluorescence assay.

This is an account of results in ChEMBL document CHEMBL4350999, “Enhanced tumor retention of NTSR1-targeted agents by employing a hydrophilic cysteine cathepsin inhibitor” (Eur J Med Chem, 2019).

Active and inactive are the calls of the source. No cut-off for these calls is given here.

As to `Cc1cc(O)cc(C)c1C[C@H](NC(=O)[C@@H]1CCCN1C(=O)[C@H](CCCNC(=N)N)NC(=O)[C@H](CCCNC(=N)N)N(C)C(=O)[C@@H]1CCCN1C(=O)[C@H](CCCCN)NC(=O)[C@@H](CO)NC(=O)[C@@H](CO)NC(=O)[C@@H](CO)NC(=O)[C@H](Cc1cn(CCNC(=O)[C@H](CCCNC(=N)N)NC(=O)[C@H](CC(C)C)NC(=O)CCC(=O)O)nn1)NC(=O)CN1CCN(CC(=O)O)CCN(CC(=O)O)CCN(CC(=O)O)CC1)C(=O)N[C@H](C(=O)N[C@@H](CC(C)C)C(=O)O)C(C)(C)C`, the Drug uptake in data set [1] was determined as 20%.
The term Ki denotes the dissociation constant of the complex between target and ligand, obtained from inhibition or displacement. As for `Cc1cc(O)cc(C)c1C[C@H](NC(=O)[C@@H]1CCCN1C(=O)[C@H](CCCNC(=N)N)NC(=O)[C@H](CCCNC(=N)N)N(C)C(=O)[C@@H]1CCCN1C(=O)[C@H](CCCCN)NC(=O)[C@@H](CO)NC(=O)[C@@H](CO)NC(=O)[C@@H](CO)NC(=O)[C@H](Cc1cn(CCNC(=O)[C@H](CCCNC(=N)N)NC(=O)[C@H](CC(C)C)NC(=O)C2OC2C(=O)O)nn1)NC(=O)CN1CCN(CC(=O)O)CCN(CC(=O)O)CCN(CC(=O)O)CC1)C(=O)N[C@H](C(=O)N[C@@H](CC(C)C)C(=O)O)C(C)(C)C` (stereo partly specified), the Drug uptake in data set [2] is 60%; in [3] it was 0.14 % ID/g; in data set [4], 55%; in [5], 80%; in data set [6], 0.2 % ID/g; in [8] it was 4 % ID/g. Further, the Drug uptake is recorded as 0.67 % ID/g in data set [10], 80% in [11], 0.65 % ID/g in data set [13] and 0.14 % ID/g in data set [15]. The result on Procathepsin L [7] and on Cathepsin B [12] was inactive. Moreover, the results for the Ki on Procathepsin L [9] and at Cathepsin B [16] were 76 nM and 110 nM, respectively. For the same molecule, the Ratio in data set [14] is 8.
